Measurements published in ChEMBL document CHEMBL2062362, “Bioactive 3,4-seco-Triterpenoids from the Fruits of Acanthopanax sessiliflorus” (J Nat Prod, 2012).

Tests used:
[1] = system: HepG2; assay: Cytotoxicity against human HepG2 cells by MTT assay; assay type: functional, cell-based
[2] = system: SK-MEL-5; assay: Cytotoxicity against human SK-MEL-5 cells by MTT assay; assay type: functional, cell-based
[3] = system: SK-BR-3; assay: Cytotoxicity against human SKBR3 cells by MTT assay; assay type: functional, cell-based
[4] = system: RAW264.7; assay: Antiinflammatory activity in mouse RAW264.7 cells assessed as inhibition of LPS-stimulated NO production pretreated for 30 mins before LPS challenge measured after 24 hrs by Griess reagent
[5] = system: MCF7; assay: Cytotoxicity against human MCF7 cells by MTT assay; assay type: functional, cell-based
[6] = system: SK-OV-3; assay: Cytotoxicity against human SKOV3 cells by MTT assay; assay type: functional, cell-based
[7] = system: HeLa; assay: Cytotoxicity against human HeLa cells by MTT assay; assay type: functional, cell-based
[8] = system: HCT-116; assay: Cytotoxicity against human HCT116 cells by MTT assay; assay type: functional, cell-based
[9] = Cytotoxicity against mouse RAW264.7 cells assessed as cell viability after 24 hrs by MTT assay; assay type: cell-based; parameters: concentration or dose not given beside the values; conditions: read-out: Activity
In short: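 The same LPS-stimulated RAW 264.7 cultures (1 × 10⁴ cells/well) were pretreated with samples for 30 min, then given LPS at 1 μg/mL for 24 h. Viability was assessed by MTT reduction and expressed as a percentage of the LPS-only group. Data are means ± SD of three independent experiments.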

Molecule `C=C(C)[C@@H]1C[C@H](O)[C@]2(C(=O)O[C@@H]3O[C@H](CO)[C@@H](O)[C@H](O)[C@H]3O)CC[C@]3(C)[C@H](C[C@H]4OC(=O)C[C@@H](O)[C@]5(C)[C@@H]4[C@@]3(C)CC[C@H]5C(=C)C)[C@@H]12` [ACANTHOSESSILIOSIDE F] has an IC50 [1] greater than 10 µM, an IC50 [2] greater than 10 µM and an IC50 [3] greater than 10 µM. It also gave an IC50 [4] greater than 50 µM, an IC50 [5] greater than 10 µM and an IC50 [6] greater than 10 µM. For the same molecule, the IC50 [7] was greater than 10 µM and the IC50 [8] was greater than 10 µM.

`C=C(C)[C@@H]1CC[C@]2(C(=O)O[C@@H]3O[C@H](CO)[C@@H](O)[C@H](O)[C@H]3O)CC[C@]3(C)[C@H](C[C@@H](O)[C@@H]4[C@@]5(C)[C@@H](CC(=O)OC)OC(C)(C)[C@@H]5CC[C@]43C)[C@@H]12` [ACANTHOSESSILIOSIDE B] showed an IC50 [1] greater than 10 µM, an IC50 [2] greater than 10 µM and an IC50 [3] greater than 10 µM. For the same molecule, the IC50 [4] was 20.6 µM, the IC50 [5] was greater than 10 µM and the IC50 [6] was greater than 10 µM. The IC50 [7] was greater than 10 µM, the IC50 [8] was greater than 10 µM and the viability at 24 h [9] was 93%.

In the case of `C=C(C)[C@@H]1CC[C@]2(C(=O)O)CC[C@]3(C)[C@H](C[C@@H](O)[C@@H]4[C@@]5(C)[C@@H](CC(=O)OC)OC(C)(C)[C@@H]5CC[C@]43C)[C@@H]12` [ACANTHOSESSILIGENIN II], the IC50 [1] is reported as greater than 10 µM, the IC50 [2] is reported as greater than 10 µM and the IC50 [3] is reported as greater than 10 µM. It also gave an IC50 [4] of 47 µM, an IC50 [5] greater than 10 µM and an IC50 [6] greater than 10 µM. For the same molecule, the IC50 [7] was greater than 10 µM, the IC50 [8] was greater than 10 µM and the viability at 24 h [9] was 91.1%.

Work on `C=C(C)[C@@H]1C[C@H](O)[C@]2(C(=O)O)CC[C@]3(C)[C@H](CC[C@@H]4[C@@](C)(CCC(=O)OC)[C@H](C(=C)C)CC[C@]43C)[C@@H]12` [ACANTHOSESSILIGENIN I] yielded an IC50 [1] greater than 10 µM, an IC50 [2] greater than 10 µM and an IC50 [3] greater than 10 µM. For the same molecule, the IC50 [4] was 11.3 µM, the IC50 [5] was greater than 10 µM and the IC50 [6] was greater than 10 µM. It also gave an IC50 [7] greater than 10 µM, an IC50 [8] greater than 10 µM and a viability at 24 h [9] of 88.8%.

For `C=C(C)[C@@H]1CC[C@]2(C(=O)O[C@@H]3O[C@H](CO)[C@@H](O)[C@H](O)[C@H]3O)CC[C@]3(C)[C@H](CC[C@@H]4[C@@](C)(CCC(=O)O)[C@H](C(=C)C)CC[C@]43C)[C@@H]12` [ACANTHOSESSILIOSIDE A], the IC50 [1] was greater than 10 µM, the IC50 [2] was greater than 10 µM and the IC50 [3] was greater than 10 µM. For the same molecule, the IC50 [4] was 18.3 µM, the IC50 [5] was greater than 10 µM and the IC50 [6] was greater than 10 µM. It also gave an IC50 [7] greater than 10 µM, an IC50 [8] greater than 10 µM and a viability at 24 h [9] of 93.5%.

For `C=C(C)[C@@H]1C[C@H](O)[C@]2(C(=O)O[C@@H]3O[C@H](CO)[C@@H](O)[C@H](O)[C@H]3O)CC[C@]3(C)[C@H](CC[C@@H]4[C@@]5(C)[C@@H](CC(=O)O)OC(C)(C)[C@@H]5CC[C@]43C)[C@@H]12` [ACANTHOSESSILIOSIDE E], the IC50 [1] was greater than 10 µM, the IC50 [2] was greater than 10 µM and the IC50 [3] was greater than 10 µM. For the same molecule, the IC50 [4] was greater than 50 µM, the IC50 [5] was greater than 10 µM and the IC50 [6] was greater than 10 µM. For the same molecule, the IC50 [7] was greater than 10 µM and the IC50 [8] was greater than 10 µM.

Molecule `C=C(C)[C@@H]1C[C@H](O)[C@]2(C(=O)O)CC[C@]3(C)[C@H](C[C@@H](O)[C@@H]4[C@@]5(C)[C@@H](CC(=O)O)OC(C)(C)[C@@H]5CC[C@]43C)[C@@H]12` has an IC50 [1] greater than 10 µM, an IC50 [2] greater than 10 µM and an IC50 [3] greater than 10 µM. For the same molecule, the IC50 [4] was greater than 50 µM, the IC50 [5] was greater than 10 µM and the IC50 [6] was greater than 10 µM. For the same molecule, the IC50 [7] was greater than 10 µM and the IC50 [8] was greater than 10 µM.

Molecule `N=C(N)NN` [PIMAGEDINE] has an IC50 [4] of 6.5 µM and a viability at 24 h [9] of 84.6%.

With `C=C(C)[C@@H]1CC[C@]2(C(=O)O[C@@H]3O[C@H](CO[C@@H]4O[C@H](CO)[C@@H](O)[C@H](O)[C@H]4O)[C@@H](O)[C@H](O)[C@H]3O)CC[C@]3(C)[C@H](C[C@H]4OC(=O)C[C@@H](O)[C@]5(C)[C@@H]4[C@@]3(C)CC[C@H]5C(=C)C)[C@@H]12` the IC50 [1] was greater than 10 µM, the IC50 [2] was greater than 10 µM and the IC50 [3] was greater than 10 µM. It also gave an IC50 [4] greater than 50 µM, an IC50 [5] greater than 10 µM and an IC50 [6] greater than 10 µM. For the same molecule, the IC50 [7] was greater than 10 µM and the IC50 [8] was greater than 10 µM.

Work on `C=C(C)[C@@H]1C[C@H](O)[C@]2(C(=O)O[C@@H]3O[C@H](CO)[C@@H](O)[C@H](O)[C@H]3O)CC[C@]3(C)[C@H](C[C@@H](O)[C@@H]4[C@@]5(C)[C@@H](CC(=O)OC)OC(C)(C)[C@@H]5CC[C@]43C)[C@@H]12` [ACANTHOSESSILIOSIDE C] yielded an IC50 [1] greater than 10 µM, an IC50 [2] greater than 10 µM and an IC50 [3] greater than 10 µM. It also gave an IC50 [4] greater than 50 µM, an IC50 [5] greater than 10 µM and an IC50 [6] greater than 10 µM. The IC50 [7] was greater than 10 µM and the IC50 [8] was greater than 10 µM.

With `C=C(C)[C@@H]1C[C@H](O)[C@]2(C(=O)O)CC[C@]3(C)[C@H](C[C@H]4OC(=O)C[C@@H](O)[C@]5(C)[C@@H]4[C@@]3(C)CC[C@H]5C(=C)C)[C@@H]12` the IC50 [1] was greater than 10 µM, the IC50 [2] was greater than 10 µM and the IC50 [3] was greater than 10 µM. It also gave an IC50 [4] greater than 50 µM, an IC50 [5] greater than 10 µM and an IC50 [6] greater than 10 µM. For the same molecule, the IC50 [7] was greater than 10 µM and the IC50 [8] was greater than 10 µM.

`CC(=O)O[C@H]1C(=O)[C@@]2(C)[C@H]([C@H](OC(=O)c3ccccc3)[C@]3(O)C[C@H](OC(=O)[C@H](O)[C@@H](NC(=O)c4ccccc4)c4ccccc4)C(C)=C1C3(C)C)[C@]1(OC(C)=O)CO[C@@H]1C[C@@H]2O` [PACLITAXEL] gave an IC50 [2] of 0.15 µM, an IC50 [3] of 0.11 µM and an IC50 [5] of 0.9 µM. The IC50 [6] was 0.4 µM and the IC50 [8] was 0.05 µM.

Molecule `C=C(C)[C@@H]1C[C@H](O)[C@]2(C(=O)O[C@@H]3O[C@H](CO[C@@H]4O[C@H](CO)[C@@H](O[C@@H]5O[C@@H](C)[C@H](O)[C@@H](O)[C@H]5O)[C@H](O)[C@H]4O)[C@@H](O)[C@H](O)[C@H]3O)CC[C@]3(C)[C@H](C[C@H]4OC(=O)C[C@@H](O)[C@]5(C)[C@@H]4[C@@]3(C)CC[C@H]5C(=C)C)[C@@H]12` has an IC50 [1] greater than 10 µM, an IC50 [2] greater than 10 µM and an IC50 [3] greater than 10 µM. The IC50 [4] was greater than 50 µM, the IC50 [5] was greater than 10 µM and the IC50 [6] was greater than 10 µM. For the same molecule, the IC50 [7] was greater than 10 µM and the IC50 [8] was greater than 10 µM.

In the case of `C=C(C)[C@@H]1CC[C@]2(C(=O)O[C@@H]3O[C@H](CO[C@@H]4O[C@H](CO)[C@@H](O[C@@H]5O[C@@H](C)[C@H](O)[C@@H](O)[C@H]5O)[C@H](O)[C@H]4O)[C@@H](O)[C@H](O)[C@H]3O)CC[C@]3(C)[C@H](C[C@H]4OC(=O)C[C@@H](O)[C@]5(C)[C@@H]4[C@@]3(C)CC[C@H]5C(=C)C)[C@@H]12` [CHIISANOSIDE], the IC50 [1] is reported as greater than 10 µM, the IC50 [2] is reported as less than 10 µM and the IC50 [3] is reported as less than 10 µM. It also gave an IC50 [4] greater than 50 µM, an IC50 [5] of less than 10 µM and an IC50 [6] of less than 10 µM. It also gave an IC50 [7] greater than 10 µM and an IC50 [8] of less than 10 µM.

For `C=C(C)[C@@H]1CC[C@]2(C(=O)O)CC[C@]3(C)[C@H](CC[C@@H]4[C@@]5(C)[C@@H](CC(=O)O[C@@H]6O[C@H](CO)[C@@H](O)[C@H](O)[C@H]6O)OC(C)(C)[C@@H]5CC[C@]43C)[C@@H]12` [ACANTHOSESSILIOSIDE D], the IC50 [1] was greater than 10 µM, the IC50 [2] was greater than 10 µM and the IC50 [3] was greater than 10 µM. It also gave an IC50 [4] of 11.9 µM, an IC50 [5] greater than 10 µM and an IC50 [6] greater than 10 µM. For the same molecule, the IC50 [7] was greater than 10 µM, the IC50 [8] was greater than 10 µM and the viability at 24 h [9] was 95.2%.
